From ChEMBL document CHEMBL1154333, “Xanthepinone, an antimicrobial polyketide from a soil fungus closely related to Phoma medicaginis” (2009)
Converted amounts (≈) assume the structure as drawn.

Key:
[1] = tested on: Candida albicans; assay: Antifungal activity against Candida albicans by serial dilution test; type: functional
Method in brief: (§1)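 Yeasts tested by serial dilution in YMG medium (glucose 1%, malt extract 1%, yeast extract 0.4%).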

[2] = tested on: Eremothecium coryli; assay: Antifungal activity against Nematospora coryli by serial dilution test; type: functional; method in brief: as §1
[3] = tested on: Rhizomucor miehei; assay: Inhibition of conidial germination in Mucor miehei; type: functional
Method in brief: (§2)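 Conidia from 10-day-old cultures were pelleted (1000g, 10 min) and resuspended in distilled water. Each well held 0.5 × 10⁴ conidia in 0.2 mL distilled water and was incubated 16 h at 28 °C. Germinated conidia were counted under an inverted microscope: triplicates, 3 × 100 conidia. The value is the IC100, the concentration for complete germination inhibition.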

[4] = tested on: Proteus vulgaris; assay: Antibacterial activity against Proteus vulgaris by serial dilution test; type: functional
Method in brief: (§3)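 Serial broth dilution in nutrient broth.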

[5] = tested on: Pyricularia grisea; assay: Inhibition of conidial germination in Magnaporthe grisea; type: functional
Method in brief: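 M. grisea strain 70-15, grown on CM medium. Conidia were harvested from plates kept at 28 °C on a 16 h light/8 h dark cycle (24 °C in the dark). They were pelleted (1000g, 10 min) and resuspended in distilled water. Each well held 0.5 × 10⁴ conidia/0.2 mL water, 16 h at 28 °C. Germinated conidia were counted microscopically: triplicates, 3 × 100. Value given as IC100.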

[6] = tested on: Botrytis cinerea; assay: Inhibition of conidial germination in Botrytis cinerea; type: functional; method in brief: as §2
[7] = tested on: Saccharomyces cerevisiae; assay: Antifungal activity against Saccharomyces cerevisiae by serial dilution test; type: functional; method in brief: as §1
[8] = tested on: Brevibacillus brevis; assay: Antibacterial activity against Bacillus brevis ATCC 9999 by serial dilution test; type: functional; method in brief: as §3
[9] = tested on: Bacillus subtilis; assay: Antibacterial activity against Bacillus subtilis ATCC 6633 by serial dilution test; type: functional; method in brief: as §3
[10] = tested on: Escherichia coli; assay: Antibacterial activity against Escherichia coli K-12 by serial dilution test; type: functional; method in brief: as §3
[11] = tested on: Enterobacter cloacae subsp. dissolvens; assay: Antibacterial activity against Enterobacter dissolvens by serial dilution test; type: functional; method in brief: as §3
[12] = tested on: Micrococcus luteus; assay: Antibacterial activity against Micrococcus luteus by serial dilution test; type: functional; method in brief: as §3
[13] = tested on: Pseudomonas fluorescens; assay: Antibacterial activity against Pseudomonas fluorescens by serial dilution test; type: functional; method in brief: as §3
[14] = tested on: Staphylococcus aureus; assay: Antibacterial activity against Staphylococcus aureus by serial dilution test; type: functional; method in brief: as §3
[15] = tested on: Paecilomyces variotii; assay: Inhibition of conidial germination in Paecilomyces variotii; type: functional; method in brief: as §2
[16] = tested on: Penicillium chrysogenum; assay: Inhibition of conidial germination in Penicillium notatum; type: functional; method in brief: as §2
[17] = tested on: Phytophthora infestans; assay: Inhibition of conidial germination in Phytophthora infestans; type: functional; method in brief: as §2
[18] = tested on: HeLa S3; assay: Cytotoxicity against human HeLaS3 cells at 50 ug/ml; type: functional, cell-based
[19] = tested on: HepG2; assay: Cytotoxicity against human HepG2 cells at 50 ug/ml; type: functional, cell-based

`C[C@@H]1[C@H](O)[C@@H](C)/C=C/C=C/C=C/C=C/C=C/C=C/C=C/[C@H](O[C@@H]2O[C@H](C)[C@@H](O)[C@H](N)[C@@H]2O)C[C@@H]2O[C@](O)(C[C@@H](O)C[C@@H](O)[C@H](O)CC[C@@H](O)C[C@@H](O)CC(=O)O[C@H]1C)C[C@H](O)[C@H]2C(=O)O` [AMPHOTERICIN B] gave an MIC [1] of 10 µg/mL (≈ 10.8 µM), an MIC [2] of 15 µg/mL (≈ 16.2 µM) and an MIC ([3]; Rhizomucor miehei) of 5 µg/mL (≈ 5.41 µM).

`CN[C@@H]1[C@H](O[C@H]2[C@H](O[C@H]3[C@H](O)[C@@H](O)[C@H](N=C(N)N)[C@@H](O)[C@@H]3N=C(N)N)O[C@@H](C)[C@]2(O)C=O)O[C@@H](CO)[C@H](O)[C@H]1O.CN[C@@H]1[C@H](O[C@H]2[C@H](O[C@H]3[C@H](O)[C@@H](O)[C@H](N=C(N)N)[C@@H](O)[C@@H]3N=C(N)N)O[C@@H](C)[C@]2(O)C=O)O[C@@H](CO)[C@H](O)[C@H]1O.O=S(=O)(O)O.O=S(=O)(O)O.O=S(=O)(O)O` [STREPTOMYCIN SULFATE] showed an MIC [4] of 5 µg/mL.

Work on `COC(=O)C1(O)C(=O)C(C)=COc2oc3cccc(O)c3c(=O)c21` (stereo not drawn) [XANTHEPINONE] yielded an IC100 [5] of 2 µg/mL, an IC100 [6] of 10 µg/mL and an MIC [1] of 50 µg/mL (≈ 150 µM). It also gave an MIC [2] of 10 µg/mL (≈ 30.1 µM), an MIC [7] of 25 µg/mL (≈ 75.2 µM) and an MIC [8] greater than 50 µg/mL. For the same compound, the MIC [9] was greater than 50 µg/mL, the MIC [10] was greater than 50 µg/mL and the MIC [11] was greater than 50 µg/mL. It also gave an MIC [12] greater than 50 µg/mL, an MIC [4] of 50 µg/mL (≈ 150 µM) and an MIC [13] greater than 50 µg/mL. For the same compound, the MIC [14] was 50 µg/mL (≈ 150 µM), the IC100 [3] was 25 µg/mL and the IC100 [15] was 50 µg/mL. The IC100 [16] was 25 µg/mL, the IC100 [17] was 5 µg/mL and the Activity [18] was “Not toxic”. The Activity [19] was “Not toxic”.
